Test results: ChEMBL document CHEMBL1134346, “Labeling and evaluation of N-[11C]methylated quinoline-2-carboxamides as potential radioligands for visualization of peripheral benzodiazepine receptors” (J Med Chem, 2001)

Tests used:
[1] = species: Rattus norvegicus; test: Tissue (cerebellum) distribution in Albino male CD rats after 5 minutes expressed as percent of injected dose per gram of organ.; type: ADME, organism-based; conditions: in vivo
How it was run: (§1)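 Radioligand given in saline into tail vein of male albino CD rats (225-250 g); 100-200 µCi per animal, 1-2 Ci/µmol at injection depending on radioligand. Three rats per time point were decapitated under light ether anaesthesia. Blood, plasma, brain regions and washed organs were weighed and gamma-counted. Uptake is %I.D./g tissue, mean ± SD.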

[2] = species: Rattus norvegicus; test: Tissue (blood) distribution in Albino male CD rats after 15 minutes expressed as percent of injected dose per gram of organ.; type: ADME, organism-based; conditions: in vivo, 0.25 h; how it was run: as §1
[3] = species: Rattus norvegicus; test: Tissue (adrenal gland) distribution in Albino male CD rats after 60 minutes expressed as percent of injected dose per gram of organ.; type: ADME, organism-based; conditions: in vivo, 1 h; how it was run: as §1
[4] = species: Rattus norvegicus; test: Tissue (heart) distribution in Albino male CD rats after 60 minutes expressed as percent of injected dose per gram of organ.; type: ADME, organism-based; conditions: in vivo, 1 h; how it was run: as §1
[5] = species: Rattus norvegicus; test: Tissue (kidney) distribution in Albino male CD rats after 5 minutes expressed as percent of injected dose per gram of organ.; type: ADME, organism-based; conditions: in vivo; how it was run: as §1
[6] = species: Rattus norvegicus; test: Tissue (adrenal gland) distribution in Albino male CD rats after 5 minutes expressed as percent of injected dose per gram of organ.; type: ADME, organism-based; conditions: in vivo; how it was run: as §1
[7] = species: Rattus norvegicus; test: Tissue (spleen) distribution in Albino male CD rats after 15 minutes expressed as percent of injected dose per gram of organ.; type: ADME, organism-based; conditions: in vivo, 0.25 h
[8] = species: Rattus norvegicus; test: Tissue (cerebellum) distribution in Albino male CD rats after 90 minutes expressed as percent of injected dose per gram of organ.; type: ADME, organism-based; conditions: in vivo, 1.5 h; how it was run: as §1
[9] = species: Rattus norvegicus; test: Tissue (testicle) distribution in Albino male CD rats after 60 minutes expressed as percent of injected dose per gram of organ.; type: ADME, organism-based; conditions: in vivo, 1 h
How it was run: (§2)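 Male albino CD rats (225-250 g) received the 11C-labelled radioligand in saline by tail-vein injection. Three rats per time point were decapitated under light ether anaesthesia at 5, 15, 30, 60 or 90 min. Blood was collected heparinized and plasma separated by centrifugation. The pituitary was dissected from the brain. Lung, liver (three-lobe pieces) and right deltoid muscle were sampled, washed in cold saline, gamma-counted and weighed. Results are %I.D./g.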

[10] = species: Rattus norvegicus; test: Tissue (kidney) concentration of radioactivity at 30 min post-injection into Albino male CD rats with vehicle.; type: ADME, organism-based; conditions: in vivo, 0.5 h
How it was run: (§3)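 Separate groups of five rats received tail-vein PK 11195 (1.4-1.6 mg; 5 mg/kg) in 30 µL DMSO:EtOH 1:1, or vehicle alone, immediately before iv radioligand (90-170 µCi in saline, 0.9-1 Ci/µmol). Rats were decapitated at 30 min and tissues gamma-counted; values are %I.D./g.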

[11] = species: Rattus norvegicus; test: Tissue (intestine) distribution in Albino male CD rats after 5 minutes expressed as percent of injected dose per gram of organ.; type: ADME, organism-based; conditions: in vivo; how it was run: as §1
[12] = species: Rattus norvegicus; test: Tissue (heart) distribution in Albino male CD rats after 5 minutes expressed as percent of injected dose per gram of organ.; type: ADME, organism-based; conditions: in vivo; how it was run: as §1
[13] = species: Rattus norvegicus; test: Tissue (pituitary) distribution in Albino male CD rats after 90 minutes expressed as percent of injected dose per gram of organ.; type: ADME, organism-based, Pituitary gland; conditions: in vivo, 1.5 h; how it was run: as §2
[14] = species: Rattus norvegicus; test: Tissue (pituitary) distribution in Albino male CD rats after 15 minutes expressed as percent of injected dose per gram of organ.; type: ADME, organism-based, Pituitary gland; conditions: in vivo, 0.25 h; how it was run: as §2
[15] = species: Rattus norvegicus; test: Tissue (heart) distribution in Albino male CD rats after 90 minutes expressed as percent of injected dose per gram of organ.; type: ADME, organism-based; conditions: in vivo, 1.5 h; how it was run: as §1
[16] = species: Rattus norvegicus; test: Tissue (cortex) distribution in Albino male CD rats after 15 minutes expressed as percent of injected dose per gram of organ.; type: ADME, organism-based; conditions: in vivo, 0.25 h; how it was run: as §1
[17] = species: Rattus norvegicus; test: Tissue (plasma) distribution in Albino male CD rats after 60 minutes expressed as percent of injected dose per gram of organ.; type: ADME, organism-based; conditions: in vivo, 1 h; how it was run: as §2
[18] = species: Rattus norvegicus; test: Tissue (blood) distribution in Albino male CD rats after 60 minutes expressed as percent of injected dose per gram of organ.; type: ADME, organism-based; conditions: in vivo, 1 h; how it was run: as §1
[19] = target: Translocator protein (Rattus norvegicus) (UniProt P16257); test: Tissue (kidney) concentration of radioactivity at 30 min post-injection into Albino male CD rats after pretreatment with cold PK 11195.; type: functional, tissue-based; how it was run: as §3
[20] = target: Translocator protein (Rattus norvegicus) (UniProt P16257); test: Tissue (cortex) concentration of radioactivity at 30 min post-injection into Albino male CD rats after pretreatment with cold PK 11195.; type: functional; how it was run: as §3
[21] = species: Rattus norvegicus; test: Tissue (plasma) distribution in Albino male CD rats after 90 minutes expressed as percent of injected dose per gram of organ.; type: ADME, organism-based; conditions: in vivo, 1.5 h; how it was run: as §2
[22] = species: Rattus norvegicus; test: Tissue (adrenal gland) distribution in Albino male CD rats after 90 minutes expressed as percent of injected dose per gram of organ.; type: ADME, organism-based; conditions: in vivo, 1.5 h; how it was run: as §1
[23] = species: Rattus norvegicus; test: Tissue (kidney) distribution in Albino male CD rats after 30 minutes expressed as percent of injected dose per gram of organ.; type: ADME, organism-based; conditions: in vivo, 0.5 h; how it was run: as §1
[24] = species: Rattus norvegicus; test: Tissue (spleen) distribution in Albino male CD rats after 60 minutes expressed as percent of injected dose per gram of organ.; type: ADME, organism-based; conditions: in vivo, 1 h
[25] = species: Rattus norvegicus; test: Tissue (heart) distribution in Albino male CD rats after 30 minutes expressed as percent of injected dose per gram of organ.; type: ADME, organism-based; conditions: in vivo, 0.5 h; how it was run: as §1
[26] = species: Rattus norvegicus; test: Tissue (testicle) distribution in Albino male CD rats after 90 minutes expressed as percent of injected dose per gram of organ.; type: ADME, organism-based; conditions: in vivo, 1.5 h
[27] = species: Rattus norvegicus; test: Tissue (testicle) distribution in Albino male CD rats after 5 minutes expressed as percent of injected dose per gram of organ.; type: ADME, organism-based; conditions: in vivo; how it was run: as §2
[28] = species: Rattus norvegicus; test: Tissue (cortex) distribution in Albino male CD rats after 30 minutes expressed as percent of injected dose per gram of organ.; type: ADME, organism-based; conditions: in vivo, 0.5 h; how it was run: as §1
[29] = species: Rattus norvegicus; test: Tissue (spleen) distribution in Albino male CD rats after 5 minutes expressed as percent of injected dose per gram of organ.; type: ADME, organism-based; conditions: in vivo; how it was run: as §2
[30] = species: Rattus norvegicus; test: Tissue (liver) distribution in Albino male CD rats after 5 minutes expressed as percent of injected dose per gram of organ.; type: ADME, organism-based; conditions: in vivo; how it was run: as §2
[31] = species: Rattus norvegicus; test: Tissue (heart) distribution in Albino male CD rats after 15 minutes expressed as percent of injected dose per gram of organ.; type: ADME, organism-based; conditions: in vivo, 0.25 h; how it was run: as §1
[32] = species: Rattus norvegicus; test: Tissue (liver) distribution in Albino male CD rats after 15 minutes expressed as percent of injected dose per gram of organ.; type: ADME, organism-based; conditions: in vivo, 0.25 h; how it was run: as §1
[33] = target: Translocator protein (Rattus norvegicus) (UniProt P16257); test: Tissue (lung) concentration of radioactivity at 30 min post-injection into Albino male CD rats after pretreatment with cold PK 11195.; type: functional
How it was run: (§4)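 Blocking study in male albino CD rats, five per group. Immediately before the 11C radioligand (in saline, i.v. tail vein), rats received 30 µL tail-vein PK 11195 (5 mg/kg; 1.4-1.6 mg) in DMSO:EtOH 1:1, or vehicle. Rats were decapitated at 30 min. Tissues were dissected, washed, gamma-counted and weighed as in the biodistribution study. Results are %I.D./g.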

[34] = species: Rattus norvegicus; test: Tissue (lung) distribution in Albino male CD rats after 90 minutes expressed as percent of injected dose per gram of organ.; type: ADME, organism-based; conditions: in vivo, 1.5 h; how it was run: as §2
[35] = species: Rattus norvegicus; test: Tissue (muscle) distribution in Albino male CD rats after 30 minutes expressed as percent of injected dose per gram of organ.; type: ADME, organism-based; conditions: in vivo, 0.5 h; how it was run: as §2
[36] = species: Rattus norvegicus; test: Tissue (cortex) concentration of radioactivity at 30 min post-injection into Albino male CD rats with vehicle.; type: ADME, organism-based; conditions: in vivo, 0.5 h; how it was run: as §3
[37] = species: Rattus norvegicus; test: Tissue (blood) distribution in Albino male CD rats after 30 minutes expressed as percent of injected dose per gram of organ.; type: ADME, organism-based; conditions: in vivo, 0.5 h; how it was run: as §1
[38] = species: Rattus norvegicus; test: Tissue (pituitary) distribution in Albino male CD rats after 5 minutes expressed as percent of injected dose per gram of organ.; type: ADME, organism-based, Pituitary gland; conditions: in vivo; how it was run: as §2
[39] = species: Rattus norvegicus; test: Tissue (cerebellum) distribution in Albino male CD rats after 60 minutes expressed as percent of injected dose per gram of organ.; type: ADME, organism-based; conditions: in vivo, 1 h; how it was run: as §1
[40] = species: Rattus norvegicus; test: Tissue (pituitary) concentration of radioactivity at 30 min post-injection into Albino male CD rats with vehicle.; type: ADME, organism-based, Pituitary gland; conditions: in vivo, 0.5 h; how it was run: as §4

Sequence of Translocator protein (Rattus norvegicus) (P16257 whole entry, looked up): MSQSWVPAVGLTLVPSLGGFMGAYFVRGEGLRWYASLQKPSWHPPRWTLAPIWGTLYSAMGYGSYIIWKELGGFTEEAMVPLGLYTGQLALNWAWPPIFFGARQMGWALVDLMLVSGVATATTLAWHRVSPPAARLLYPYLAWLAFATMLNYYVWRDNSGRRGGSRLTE

## CCC(C)N(C)C(=O)c1nc2ccccc2c(-c2ccccc2F)c1C (stereo not given)
[1]
  I.D./g: 0.1%
[2]
  I.D./g: 0.14%
[3]
  I.D./g: 2.85%
[4]
  I.D./g: 0.6%
[5]
  I.D./g: 0.41%
[6]
  I.D./g: 1.12%
[7]
  I.D./g: 0.75%
[8]
  I.D./g: 0.06%
[9]
  I.D./g: 0.09%
[10]
  I.D./g: 0.35%
[11]
  I.D./g: 0.18%
[12]
  I.D./g: 0.68%
[13]
  I.D./g: 0.15%
[14]
  I.D./g: 0.27%
[15]
  I.D./g: 0.58%
[16]
  I.D./g: 0.11%
[17]
  I.D./g: 0.06%
[18]
  I.D./g: 0.08%
[19]
  I.D./g: 0.12%
[20]
  I.D./g: < 0.02%
[21]
  I.D./g: 0.04%
[22]
  I.D./g: 2.22%
[23]
  I.D./g: 0.55%
[24]
  I.D./g: 0.65%
[25]
  I.D./g: 0.73%
[26]
  I.D./g: 0.08%
[27]
  I.D./g: 0.04%
[28]
  I.D./g: 0.1%
[29]
  I.D./g: 0.34%
[30]
  I.D./g: 0.41%
[31]
  I.D./g: 0.86%
[32]
  I.D./g: 0.69%
[33]
  I.D./g: < 0.12%
[34]
  I.D./g: 1.55%
[35]
  I.D./g: 0.1%
[36]
  I.D./g: 0.05%
[37]
  I.D./g: 0.11%
[38]
  I.D./g: 0.16%
[39]
  I.D./g: 0.07%
[40]
  I.D./g: 0.09%
